Results on 17 molecules are retold here after ChEMBL document CHEMBL1136217, “Mapping the kinase domain of Janus Kinase 3” (Bioorg Med Chem Lett, 2003).

Activity calls are given as the source filed them. The calls are words filed in the database; no cut-off is given here.

The target in series [1] is T1, Tyrosine-protein kinase JAK3 (Homo sapiens, UniProt P52333).
T1 sequence (P52333 whole entry): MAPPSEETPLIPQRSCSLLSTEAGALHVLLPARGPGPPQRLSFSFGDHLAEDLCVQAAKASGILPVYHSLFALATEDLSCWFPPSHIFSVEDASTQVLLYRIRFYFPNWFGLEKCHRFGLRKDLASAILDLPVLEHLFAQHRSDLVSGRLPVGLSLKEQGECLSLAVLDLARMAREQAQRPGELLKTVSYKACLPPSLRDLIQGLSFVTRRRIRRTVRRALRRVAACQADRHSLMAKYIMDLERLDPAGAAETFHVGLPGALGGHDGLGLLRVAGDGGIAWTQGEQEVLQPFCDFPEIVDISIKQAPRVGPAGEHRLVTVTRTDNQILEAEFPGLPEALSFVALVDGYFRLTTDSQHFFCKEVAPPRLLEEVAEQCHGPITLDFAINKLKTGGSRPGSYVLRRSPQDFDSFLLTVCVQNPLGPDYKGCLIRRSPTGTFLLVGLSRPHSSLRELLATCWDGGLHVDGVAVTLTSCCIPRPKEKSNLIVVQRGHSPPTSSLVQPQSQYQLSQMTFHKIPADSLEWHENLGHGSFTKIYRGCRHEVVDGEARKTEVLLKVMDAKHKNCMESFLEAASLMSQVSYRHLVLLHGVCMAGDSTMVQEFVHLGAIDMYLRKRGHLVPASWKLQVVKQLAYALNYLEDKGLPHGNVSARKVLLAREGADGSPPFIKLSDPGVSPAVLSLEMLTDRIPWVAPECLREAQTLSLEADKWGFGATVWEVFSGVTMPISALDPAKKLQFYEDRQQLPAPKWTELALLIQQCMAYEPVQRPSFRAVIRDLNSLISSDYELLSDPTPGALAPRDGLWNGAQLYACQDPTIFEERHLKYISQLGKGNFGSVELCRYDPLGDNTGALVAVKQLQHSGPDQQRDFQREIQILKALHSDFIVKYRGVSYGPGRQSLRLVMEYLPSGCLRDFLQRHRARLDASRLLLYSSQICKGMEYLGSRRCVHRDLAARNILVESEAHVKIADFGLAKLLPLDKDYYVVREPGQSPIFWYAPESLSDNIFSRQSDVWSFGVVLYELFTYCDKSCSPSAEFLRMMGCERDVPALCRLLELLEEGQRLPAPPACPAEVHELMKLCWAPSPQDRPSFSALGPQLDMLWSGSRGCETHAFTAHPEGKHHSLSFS
Kind of series: Inhibitory activity against Janus Kinase 3 protein tyrosine kinase.

Series [2] relates to T-cell. Description: Inhibitory activity against IL-2 induced proliferation of human T-cells. It is filed as functional, cell-based.
Series [3] addresses Tyrosine-protein kinase JAK3 (Mus musculus) (UniProt Q62137). To be noted: at 3 µM.
The subject of series [4] is CTLL. Kind of series: Inhibitory activity against IL-2 induced proliferation of mouse CTLL cells. It counts as functional, cell-based.
Series [5] is described as follows: Area under curve (AUC) following ip administration at 1 mg/kg. Set-up: dose 1 mg/kg, route intraperitoneal. It counts as ADME, organism-based. As to conditions: in vivo.
A short description of series [6]: T max following ip administration at 1 mg/kg. It is filed as ADME, organism-based. Set-up: dose 1 mg/kg, route intraperitoneal. As to conditions: in vivo.
Series [7] can be described thus: Terminal T1/2 following ip administration at 1 mg/kg. It counts as ADME, organism-based. Also noted: dose 1 mg/kg, route intraperitoneal. To be noted: in vivo.
Series [8] can be described thus: Cp max following ip administration at 1 mg/kg. It is filed as ADME, organism-based. Also noted: dose 1 mg/kg, route intraperitoneal. As to conditions: plasma, read-out: Cp max.
In series [9] the test system is CTLL. Kind of series: Inhibitory activity against IL-2 induced proliferation in mouse CTLL cells. It counts as functional, cell-based. Put shortly: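 Murine CTLL cells were seeded at 2 × 10^4 per well without IL-2 for 6 h. At time zero, recombinant human IL-2 (10 U/mL) and inhibitor in DMSO (0.5% final) were added. [3H]-thymidine (1 µCi/well) was added at 18 h, and cells were harvested at 24 h. Proliferation was read as incorporated radioactivity by scintillation counting.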

Series [10] deals with T-cell. Kind of series: Inhibitory activity against IL-2 induced proliferation in human T-cells. It counts as functional, cell-based.

Sequence of Tyrosine-protein kinase JAK3 (Mus musculus) (Q62137 whole entry, looked up): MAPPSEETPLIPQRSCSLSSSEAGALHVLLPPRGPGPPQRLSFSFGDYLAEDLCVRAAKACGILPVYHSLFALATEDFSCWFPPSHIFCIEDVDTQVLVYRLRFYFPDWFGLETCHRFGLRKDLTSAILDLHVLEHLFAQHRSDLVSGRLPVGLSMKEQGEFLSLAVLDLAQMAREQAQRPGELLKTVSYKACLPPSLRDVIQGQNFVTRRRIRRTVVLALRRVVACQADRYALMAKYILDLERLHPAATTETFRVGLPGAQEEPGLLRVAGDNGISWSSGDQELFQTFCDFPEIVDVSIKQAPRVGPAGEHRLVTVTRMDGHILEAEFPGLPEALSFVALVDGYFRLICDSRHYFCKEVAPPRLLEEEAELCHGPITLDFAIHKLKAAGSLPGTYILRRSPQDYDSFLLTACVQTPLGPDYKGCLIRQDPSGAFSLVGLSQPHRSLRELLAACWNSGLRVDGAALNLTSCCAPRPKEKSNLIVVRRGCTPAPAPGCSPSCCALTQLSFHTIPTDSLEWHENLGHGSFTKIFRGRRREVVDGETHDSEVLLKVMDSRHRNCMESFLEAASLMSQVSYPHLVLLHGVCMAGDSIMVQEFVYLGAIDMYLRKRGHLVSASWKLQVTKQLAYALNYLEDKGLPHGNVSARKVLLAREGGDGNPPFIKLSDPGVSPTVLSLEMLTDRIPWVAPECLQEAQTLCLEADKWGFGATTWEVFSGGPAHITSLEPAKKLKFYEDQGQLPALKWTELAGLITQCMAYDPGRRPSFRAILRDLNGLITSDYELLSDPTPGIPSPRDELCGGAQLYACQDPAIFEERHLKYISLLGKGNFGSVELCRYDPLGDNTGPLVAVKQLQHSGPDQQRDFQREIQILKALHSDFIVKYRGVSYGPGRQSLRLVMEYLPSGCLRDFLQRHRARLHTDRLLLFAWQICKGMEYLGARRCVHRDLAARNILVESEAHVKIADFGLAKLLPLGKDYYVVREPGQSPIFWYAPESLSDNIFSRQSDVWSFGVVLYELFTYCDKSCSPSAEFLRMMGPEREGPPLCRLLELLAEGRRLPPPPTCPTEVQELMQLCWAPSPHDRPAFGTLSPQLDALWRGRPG

By IC50 is commonly meant the concentration that gives 50% inhibition. Read a low IC50 as inhibition by little substance. The molecule `O=C1Nc2ccc(C(O)c3cccs3)cc2/C1=C/c1ccc[nH]1` (centres undefined) yielded an IC50 in [1] of 190 nM.
The same measure, in the same setting: to `O=C1Nc2ccc([N+](=O)[O-])cc2/C1=C/c1ccc[nH]1` belongs 710 nM; to `O=C1Nc2ccc(C(=O)c3cccs3)cc2/C1=C/C(=O)c1ccc[nH]1`, 260 nM.
Same read-out and setting: to `CN(C)c1ccc(/C=C2\C(=O)Nc3ccc(C(=O)c4cccs4)cc32)cc1` belongs 200 nM.
Still for that read-out and setting: to `O=C1Nc2ccc(C(=O)c3cccnc3)cc2/C1=C/c1ccc[nH]1` belongs 168 nM; to `CS(=O)(=O)c1ccc(/C=C2\C(=O)Nc3ccc(C(=O)c4cccs4)cc32)cc1`, 7100 nM.
Regarding `O=C1Nc2ccc(NC(=O)c3ccccc3)cc2/C1=C/c1ccc[nH]1`, in series [1], 870 nM corresponded to half-maximal inhibition (IC50).
The same measure, in the same setting: to `O=C1Nc2ccc(C(=O)c3cccs3)cc2/C1=C/c1ccc[nH]1` belongs 26 nM.
On the same count and under the same terms, to `O=C1Nc2ccc(C(=O)c3cccs3)cc2/C1=C/c1ccccc1` belongs 2300 nM.
Consider `O=C1Nc2ccc(-c3cccnc3)nc2/C1=C/c1ccc[nH]1`, for which the results for the IC50 (in [1]; in the series with T-cell [2]; in the series on CTLL [4]) were 235 nM, 700 nM and 920 nM, respectively. The inhibition entry in series [3] was “Active”.
As a reminder, the AUC is the area under the concentration-time curve, a measure of exposure. By Tmax is commonly meant the time from dosing to the highest level. The half-life is how long it takes for the measured level to halve. High values mean slow decline, low ones rapid decline. The molecule `O=C1Nc2ccc(-c3cccnc3)cc2/C1=C/c1ccc[nH]1` had an AUC in series [5] of 7690 ng·h/mL. Moreover, the Tmax in series [6] stood at 0.5 h. The same molecule gave a half-life in series [7] of 3 h. For the same molecule, the Cmax in [8] was 600 ng/mL.
As to `O=C1Nc2ccc(C(=O)O)cc2/C1=C/c1ccc[nH]1`, half-maximal inhibition in series [1] (IC50) was put at 213 nM.
On the same count and under the same terms, to `CN(C)C(=O)c1ccc2c(c1)/C(=C/c1ccc[nH]1)C(=O)N2` belongs 210 nM.
As for `O=C1Nc2ncc(-c3cccnc3)cc2/C1=C/c1ccc[nH]1`, the concentration for half-maximal inhibition (IC50) with CTLL [9] was 2300 nM; with T-cell [10] it was 2000 nM.
Molecule `O=C1Nc2ccc(C(=O)c3cccs3)cc2/C1=C/c1ccc(F)cc1` registered an IC50 in series [1] of 4900 nM.
In the case of `O=C1Nc2cnc(-c3cccnc3)cc2/C1=C/c1ccc[nH]1`, the AUC in series [5] was found to be 4580 ng·h/mL. The Tmax in series [6] turned out to be 0.5 h. Also, the IC50 with T-cell [2] worked out at 30 nM; in the series on CTLL [4] it was 450 nM. Further, the half-life in series [7] was 3.3 h. Besides, the Cmax in series [8] is 700 ng/mL.
In [1], `CC(=O)Nc1ccc(/C=C2\C(=O)Nc3ccc(C(=O)c4cccs4)cc32)cc1` had a concentration for half-maximal inhibition (IC50) of 700 nM.
